MC4R antagonist = MC4R antagonists of cAMP signaling, primary screen, cell-based, TR-FRET, antagonist arm of biased-ligand search; Melanocortin receptor 4 (Homo sapiens), P32245; MC4R-expressing cells, MTII-stimulated cAMP, LANCE TR-FRET; inhibition, % at 6.5 µM; hit rate 0.48% among 360,000; AID 540295, 2011;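 active = inhibition above its plate's cutoff, the mean of tested wells on that plate plus 3 SD, cut at about 29% in these data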;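 also: 0% = Melanotan II alone and 100% = Melanotan II plus saturating MCL0020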
Target sequence (P32245 whole entry, looked up): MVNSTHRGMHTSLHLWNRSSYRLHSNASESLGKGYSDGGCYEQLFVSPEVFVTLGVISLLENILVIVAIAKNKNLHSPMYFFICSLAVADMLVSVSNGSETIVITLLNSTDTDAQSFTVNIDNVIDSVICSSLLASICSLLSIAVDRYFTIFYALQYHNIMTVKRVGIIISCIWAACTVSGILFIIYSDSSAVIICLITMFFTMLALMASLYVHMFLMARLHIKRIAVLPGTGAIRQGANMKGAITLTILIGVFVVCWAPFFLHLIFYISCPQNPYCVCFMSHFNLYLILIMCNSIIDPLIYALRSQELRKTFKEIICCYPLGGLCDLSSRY
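Assay system: U2OS-MC4R stable cell line; Also added: Melanotan II; Technique: Eu-cAMP/anti-cAMP TR-FRET, emission 671 nm; Times: 30-min compound, 1-h challenge, 1-h detection, room temperature.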
MC4R ag barr = MC4R agonists recruiting beta-arrestin, primary screen, cell-based, luminescence, agonist arm of biased-ligand search; activation, % at 8.9 µM; Melanocortin receptor 4 (Homo sapiens), P32245; hit rate 0.98% among 360,000; U2OS MC4R beta-arrestin complementation; percent of melanotan II response, DMSO zero;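 active = activation above a per-plate cutoff, the mean activation of sample wells on that plate plus 3 SD, cut at about 8% in these data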
m5-HT2A agonist = mouse Htr2a agonists via beta-arrestin recruitment, primary screen, cell-based, luminescence; 5-hydroxytryptamine receptor 2A (Mus musculus), P35363; CHO-K1 mHTR2A beta-arrestin complementation; percent of 30 µM serotonin response; activation, % at 7.6 µM; hit rate 0.66% among 360,000; AID 624169, 2012;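 active = activation above a run cutoff, the mean activation of all tested compounds plus 3 SD, cut at about 14% in these data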;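 also: 0% = plate median of compound wells and 100% = 30 µM serotonin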
TMEM16A inh = TMEM16A chloride channel inhibitors, primary screen, cell-based, HTS; Anoctamin-1 (Mus musculus), Q8BHY3; HEK293 TMEM16A/YFP iodide influx fluorescence, ionomycin; normalized B-score (activity score, 25-100; higher = stronger inhibition) at 10 µM; hit rate 1.2% among 310,000;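 active = ratio plate-corrected score three or more library SD toward inhibition, starting fluorescence score within five deviations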;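 also: score derived from kinetic fluorescence span divided by baseline fluorescence per well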
MIN6 prolif = inducers of MIN6 beta-cell proliferation, primary screen, ATP luminescence, uHTS; MIN6 cells proliferation, ATPlite luminescence, 48 h; cells starved in 0.2% serum; 100% = growth in 10% serum; proliferation, % at 10 µM; AID 2380, 2010; hit rate 0.29% among 330,000;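 active = compounds whose signal lies at least 3.5 SD above the mean of all wells on their plate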;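 also: 0% = DMSO-treated cells in low-serum medium and 100% = 10% serum control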
ANO1 activ = TMEM16A chloride channel activators or potentiators, primary screen, cell-based, HTS | Anoctamin-1 (Mus musculus), Q8BHY3 | HEK293 TMEM16A/YFP-H148Q/I152L, iodide quench fluorescence; stronger effect = lower value | B-score at 10 µM | hit rate 0.3% among 340,000 | AID 623877, 2012;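 active = fluorescence-ratio B-score plate-corrected deviation score at least 3 library SD below zero, with starting fluorescence score within 5 deviations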;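 also: channel opened by trigger with iodide after compound preincubation; score built on the fluorescence ratio of max minus min over baseline; more negative score means more quench and so TMEM16A activation or potentiation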
cAMP nonselect = nonselective cAMP signaling inhibitors, parental cells, counter-screen for MC4R biased antagonist project, cell-based, TR-FRET, U2OS, forskolin, triplicate; inhibition, % at 6.5 µM; LANCE TR-FRET; shares compounds with MC4R antagonist; hit rate 26% among 1,600;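 active = mean inhibition over triplicates above the low-control well mean plus 3 SD, set per campaign, cut at about 13% in these data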;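 also: signal is single emission at 671 nm which falls as cellular cAMP rises; 0% = forskolin-stimulated wells and 100% = buffer without forskolin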
MC4R antag conf = MC4R cAMP antagonists, retest, confirmation, cell-based, TR-FRET; shares compounds with MC4R antagonist; MC4R-expressing cells, MTII-stimulated cAMP; inhibition, % at 6.5 µM; hit rate 27% among 1,600; AID 602195, 2012; in the data active = inhibition above about 29%;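 also: 0% = agonist stimulated wells alone and 100% = agonist stimulated wells plus saturating reference antagonist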
Starred values were filed as active, the others as inactive; i = inactive; · = no result given. Only some compounds are listed: those with a hit (about 3.4% of all), similar ones and a draw of the others.

SMILES	MC4R antagonist	MC4R ag barr	m5-HT2A agonist	TMEM16A inh	MIN6 prolif	ANO1 activ	cAMP nonselect	MC4R antag conf
O=C(c1cccs1)N(Cc1ccc(Cl)cc1)C1CCS(=O)(=O)C1 (centres undefined)	6	-1	-1	i	4	i	·	·
COC(=O)c1cc2ccc(OC)cc2c2cc(OC)c(OC)cc12	34*	2	6	·	3	·	4	12
CC1CCCC(C)N1/N=C/c1ccc(Cl)cc1 (centres undefined)	10	0	3	i	1	i	·	·
CSc1ccc(OC2(C)CCN(Cc3ccc4c(c3)OCCO4)C2)cc1 (centres undefined)	-5	-2	-16	·	·	·	·	·
COc1ccc(C(=O)/C=C/C(=O)N(CC(=O)NC2CCCCC2)Cc2ccc(F)cc2)c(O)c1	29*	-4	0	·	·	i	6	12
CCN(C(=O)COC(=O)/C=C/c1cnc2ccccc2n1)C1CCS(=O)(=O)C1 (centres undefined)	29*	1	0	i	0	i	-5	-2
O=C1CSC(c2cccnc2)N1Cc1cccnc1 (centres undefined)	29*	0	6	i	1	i	3	12
CN1OC[C@@H]2CN(C(=O)Nc3ccccc3)[C@H](c3ccc(N4CCCCC4)cc3)C[C@@H]21	·	·	-5	·	·	·	·	·
CN1CCN(C(=O)c2cc(S(=O)(=O)Nc3ccccc3F)c(Cl)cc2Cl)CC1	35*	2	1	i	3	i	1	3
COC(=O)c1ccc(OC)c(Cn2c(=O)n(C)c(=O)c3ccccc32)c1	-6	-1	11	i	-2	i	·	·
CCCCNc1c(-c2ccc(OC)c(Sc3ccc(OC)cc3)c2)nc2ccccn12	46*	5	14	i	-9	i	7	28
COc1cccc(-c2oc3c(c2C(=O)OCCN2CCCCC2)C(O)CCC3)c1 (centres undefined)	·	·	0	·	·	·	·	·
CC(C)N1C(=O)S/C(=C/c2ccccc2OCc2ccc(C(=O)O)cc2)C1=O	31*	-1	1	i	-4	i	-4	-4
Cc1ccccc1CS(=O)(=O)c1nnc([C@H](CC(C)C)NC(=O)OC(C)(C)C)o1	33*	-1	-7	i	-5	i	11	20
O=c1[nH]c2ccccc2nc1/C=C/c1ccccc1	11	3	0	i	-4	i	·	·
Clc1cccc(Oc2ncccn2)c1	31*	1	1	i	-1	i	2	0
CC1CCN(c2nc(Cl)nc(Nc3ccc([N+](=O)[O-])cc3)n2)CC1	32*	-3	-4	i	-6	i	6	36*
CC(C)(C)c1ccc2c(c1)OC(C(=O)N/N=C\c1ccc(-c3cccc(C(=O)O)c3)o1)CO2 (centres undefined)	29*	0	-1	i	0	i	-4	-11
Cc1cc(S(=O)(=O)NCCCN2CCOCC2)ccc1Br	11	0	-6	·	0	i	·	·
COc1ccc(C(=O)Nc2ccc3c(c2)OCCO3)cc1Br	-5	0	-5	i	-4	i	·	·
CC1=C(C(=O)N2CCOCC2)CC(CC(=O)NC2CCCCC2)C(=O)N1CCCN1CCCC1=O (centres undefined)	14	-1	-4	·	·	·	·	·
COc1ccccc1NS(=O)(=O)c1cccc(NC(=O)c2cc3ccccc3oc2=O)c1	29*	7	0	i	1	i	-5	-11
CC(=O)OC1CCC2(C)C(CCC3C4CC=C(C(C)=O)C4(C)OC(=O)CC32)C1 (centres undefined)	42*	-2	-1	·	·	·	31*	-20
CS(=O)(=O)c1ccc(C(=O)OCC(=O)NCc2cccs2)cc1[N+](=O)[O-]	47*	-2	5	·	-6	i	22*	18
COc1ccc(NC(=O)c2cccc(N3C(=O)C4C5C=CC(C6CC56)C4C3=O)c2)cc1 (centres undefined)	5	-3	6	i	-2	i	·	·
SMILES	MC4R antagonist	MC4R ag barr	m5-HT2A agonist	TMEM16A inh	MIN6 prolif	ANO1 activ	cAMP nonselect	MC4R antag conf
Cc1ccc(S(=O)(=O)N2C(c3ccccc3)CC(=O)C3CN(S(=O)(=O)c4ccc(Cl)cc4)C(c4ccccc4)CC32)cc1 (centres undefined)	·	·	1	·	·	·	·	·
Cc1ccc2nc(SCC(=O)NCc3ccccc3)nc(=O)n2c1	-2	-6	1	i	-4	i	·	·
CCc1cccc(NC(=O)CN(c2ccc(C)cc2)S(=O)(=O)c2c(C)noc2C)c1	8	-1	0	i	-4	i	·	·
CC(Sc1ccccc1)C(=O)NNC(=O)c1ccncc1 (centres undefined)	8	3	2	i	5	i	·	·
CC1CCC(NC(=O)CNC(=O)Cc2cccc3ccccc23)CC1 (centres undefined)	1	-3	-1	i	-1	i	·	·
Cc1cc(N/N=C/c2ccccc2O)nc(-c2ccccc2O)n1	0	-1	-7	i	-4	i	·	·
CCOc1ccccc1O[C@H](c1ccccc1)[C@H]1CNCCO1	5	1	-3	i	-2	i	·	·
COc1ccc(C(=O)N(CC(=O)Nc2sc(C)c(C)c2C(N)=O)C2CCCC2)cc1	16	-1	3	i	1	i	·	·
CCN1C[C@@H]2[C@@H]3C(=O)N(Cc4ccccc4)C(=O)[C@@H]3[C@](C)(C1=O)N2C(=O)c1ccc(F)cc1	9	0	7	·	·	i	·	·
CCN(NC(=O)C(O)(c1ccccc1)c1ccccc1)C(=O)c1ccccc1	11	0	1	i	3	i	·	·
Cc1cc(NC(=O)CSc2nc3c(c(-c4cccnc4)c2C#N)CCC3)no1	47*	3	-1	i	1	i	19*	57*
O=C(NN=Cc1cccc([N+](=O)[O-])c1)c1cccc2ccccc12	-12	-1	-2	·	·	i	·	·
COc1ccc(C(NC(=O)c2c(F)c(F)c(F)c(F)c2F)c2ccccc2)cc1 (centres undefined)	72*	0	5	i	-3	i	57*	88*

Bioassay records deposited in PubChem BioAssay by several laboratories.
